Measurements of several laboratories.
Protocols differ between the studies behind these lines.
P2RY14: P2Y purinoceptor 14 (P2RY14, Homo sapiens, UniProt Q15391)
Nuclear receptor subfamily 4 group A member 2: Nuclear receptor subfamily 4 group A member 2 (Homo sapiens, UniProt P43354)
IRAK4: Interleukin-1 receptor-associated kinase 4 (IRAK4, Homo sapiens, UniProt Q9NWZ3)

SMILES | target | test | test system | conditions | quantity | result
CC(C)OC(=O)[C@H](Cc1c[nH]c2ccccc12)NC(=O)C1COc2ccccc2O1 (stereo partly shown) | P2RY14 | cAMP, antagonist | HEK293 | 0.1 µM | inhibition | 9.84%
C=C1C(=O)O[C@@H]2C[C@@]3(C)CCCC(=C)[C@@H]3C[C@H]12 | Nuclear receptor subfamily 4 group A member 2 | thermal stability, DSF |  | 100 µM | ΔTm | -0.65 °C
CC(C)OC(=O)[C@H](Cc1c[nH]c2ccccc12)NC(=O)c1ccc2ccccc2n1 | P2RY14 | cAMP, antagonist | HEK293 | 0.1 µM | inhibition | 55.4%
COCCOCc1ccc(-c2cc3onc(-c4ccccc4)c3c(=O)n2C)cc1 | Nuclear receptor subfamily 4 group A member 2 | thermal stability, DSF |  | 100 µM | ΔTm | -0.54 °C
CCCCC(=O)Nc1ccc(-c2ccc3ncn(CCC)c(=O)c3c2)cn1 | Ribosomal protein S6 kinase alpha-4, N-terminal kinase domain (RPS6KA4, Homo sapiens, UniProt O75676) | binding, competition with immobilised ligand |  | 0.5 µM | remaining binding | 89%
COc1ccc2oc(-c3ccc4nc(N)oc4c3)c/c(=N\c3ccccc3NC(=O)CCN)c2c1 | Eukaryotic elongation factor 2 kinase (EEF2K, Homo sapiens, UniProt O00418) | binding |  | 1 µM | remaining binding | 101%
C#Cc1cnc(Nc2ccc(CO)cc2)nc1Nc1ccccc1C(=O)NC | IRAK4 | enzyme activity, inhibitor, radiometric |  | 1 µM | remaining activity | 1.23%
C1=C/COCc2cc(ccc2OCCN2CCCC2)Nc2nccc(n2)-c2cccc(c2)COC/1 | Cyclin-dependent kinase-like 1 (CDKL1, Homo sapiens, UniProt Q00532) | binding |  | 0.1 µM | remaining binding | 89%
CC(C)n1c(/C=C/C(O)CC(O)CC(=O)O)c(-c2ccc(F)cc2)c2ccccc21 (stereo not shown) | Nuclear receptor subfamily 4 group A member 2 | thermal stability, DSF |  | 100 µM | ΔTm | -0.62 °C
C#Cc1cc(-c2cc(Nc3nc(N[C@@H](C)c4ccc(F)cn4)ncc3Cl)n[nH]2)ccc1C=O | Tyrosine-protein kinase JAK3 (JAK3, Homo sapiens, UniProt P52333) | enzyme activity, inhibitor |  | 0.2 µM | inhibition | 82.1%
N#Cc1ccc(NC(=O)Nc2ccccc2)cc1 | TGF-beta receptor type-1 (TGFBR1, Homo sapiens, UniProt P36897) | cell-free assay, competition with immobilised ligand |  | 25 µM | remaining binding | 81%
Cc1cc(O)c(-c2ccc([C@@H](C)CN(C)C)cc2)c2c1[nH]c(=O)c1sccc12 | Microtubule-associated serine/threonine-protein kinase 4 (MAST4, Homo sapiens, UniProt O15021) | enzyme activity, inhibitor |  | 0.1 µM | inhibition | 2%
O=C(O)C[C@H](O)C[C@H](O)/C=C/c1c(C2CC2)nc2ccccc2c1-c1ccc(F)cc1 | Nuclear receptor subfamily 4 group A member 2 | thermal stability, DSF |  | 100 µM | ΔTm | -0.36 °C
CC(C)OC(=O)[C@H](Cc1c[nH]c2ccccc12)NC(=O)COc1ccc(F)cc1 | P2RY14 | cAMP, antagonist | HEK293 | 0.1 µM | inhibition | 12.1%
Cc1nc2c(Cl)cccn2c1NC(=O)c1ccc(-c2ccc(N(C)C)cc2)o1 | Nuclear receptor subfamily 4 group A member 2 | thermal stability, DSF |  | 100 µM | ΔTm | -1.88 °C
CC(C)OC(=O)[C@H](Cc1c[nH]c2ccccc12)NC(=O)COc1ccc(Br)cc1 | P2RY14 | cAMP, antagonist | HEK293 | 0.1 µM | inhibition | 38.3%
O=C(O)CCc1nc(-c2ccccc2)c(-c2ccccc2)o1 | Nuclear receptor subfamily 4 group A member 2 | thermal stability, DSF |  | 100 µM | ΔTm | -0.6 °C
CC(C)OC(=O)[C@H](Cc1c[nH]c2ccccc12)NC(=O)c1cccs1 | P2RY14 | cAMP, antagonist | HEK293 | 0.1 µM | inhibition | 70.3%
CCN1/C(=C/C(C)=O)Sc2ccc(F)cc21 | Corticotropin-releasing factor receptor 1 (CRHR1, Homo sapiens, UniProt P34998) | ligand displacement, radioligand |  | 10 µM | inhibition | 0%
C#Cc1cnc(Nc2ccnc(CO)c2)nc1Nc1ccccc1S(C)(=O)=NC#N (stereo not shown) | IRAK4 | enzyme activity, inhibitor, radiometric |  | 1 µM | remaining activity | 1.36%
O=C(COc1ccc(Cl)cc1)N[C@@H](Cc1c[nH]c2ccccc12)C(=O)O | P2RY14 | cAMP, antagonist | HEK293 | 0.1 µM | inhibition | 47.6%
CNS(=O)(=O)c1ccc(Nc2ncc(C(F)(F)F)c(N3CCC[C@](C)(O)C3)n2)c(C)c1 | Serine/threonine-protein kinase ULK1 (ULK1, Homo sapiens, UniProt O75385) | binding, competition with immobilised ligand |  | 1 µM | remaining binding | 11%
CNC(=O)c1ccccc1Nc1nc(Nc2ccc(CO)nc2)ncc1Cl | IRAK4 | enzyme activity, inhibitor, radiometric |  | 1 µM | remaining activity | 1.87%
CCN(CC)CCCC(C)Nc1ccnc2cc(Cl)ccc12 (stereo not shown) | Nuclear receptor subfamily 4 group A member 2 | thermal stability, DSF |  | 100 µM | ΔTm | 0.14 °C
O=C(N[C@@H](Cc1c[nH]c2ccccc12)C(=O)O)c1cccs1 | P2RY14 | cAMP, antagonist | HEK293 | 0.1 µM | inhibition | 68%
CCCCCCCCC(=O)c1cc(O)c(O)c(O)c1 | Nuclear receptor subfamily 4 group A member 2 | thermal stability, DSF |  | 100 µM | ΔTm | -2.52 °C
CC(C)OC(=O)[C@H](Cc1c[nH]c2ccccc12)NC(=O)COc1ccc(Cl)cc1 | P2RY14 | cAMP, antagonist | HEK293 | 0.1 µM | inhibition | 39.6%
NC/C(=C\F)COc1cccc(Cn2c(=S)[nH]c(=O)c3[nH]cnc32)c1 | Eosinophil peroxidase (Homo sapiens, UniProt P11678) | enzyme activity, inhibitor |  | 5 µM | remaining activity | 149%
